From ChEMBL document CHEMBL1154198, “Chemical genetics of Plasmodium falciparum” (Nature, 2010)

Columns and labels:
Plasmodium falciparum [1] = assay: ST_JUDE: Plasmodium falciparum 3D7 EC50 (uM) as measured by SYBR green dye; assay type: functional, organism-based
Plasmodium falciparum [2] = assay: ST_JUDE: Plasmodium falciparum K1 EC50 (uM) as measured by SYBR green dye; assay type: functional, organism-based
Plasmodium falciparum [3] = assay: ST_JUDE: Cytotoxicity against Plasmodium falciparum 3D7; assay type: functional, organism-based
Outline: (§1)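 Asexual P. falciparum grown in human erythrocytes, exposed to compounds for 72 h, and growth read as the DNA quantity in treated versus control cultures. Dose-response run at 12 concentrations from 10 μM to 5 nM.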

Plasmodium falciparum [4] = assay: ST_JUDE: Cytotoxicity against Plasmodium falciparum K1; assay type: functional, organism-based; outline: as §1
Plasmodium falciparum [5] = assay: ST_JUDE: Cytotoxicity against Plasmodium falciparum V1/S; assay type: functional, organism-based
Toxoplasma gondii = assay: ST_JUDE: Growth inhibition of to Toxoplasma gondii, in human U-2OS cells, as measured by luciferase.; assay type: functional, organism-based; conditions: RH, U2OS
Outline: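 T. gondii parasites engineered to express luciferase; drug sensitivity read by luminescence.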

Trypanosoma brucei = assay: ST_JUDE: Cytotoxicity using luciferase to measure ATP as an indicator of the viability of Trypanosoma brucei; assay type: functional, organism-based
Leishmania major = assay: ST_JUDE: Cytotoxicity using Alamar Blue to measure viability of Leishmania major; assay type: functional, organism-based
Outline: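 L. major promastigotes; drug susceptibility read with Alamar Blue.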

[6] = ST_JUDE: Cytotoxicity using luciferase to measure ATP as an indicator of the viability of human foreskin fibroblast cells (BJ); assay type: toxicity, cell-based
[7] = ST_JUDE: Cytotoxicity using luciferase to measure ATP as an indicator of the viability of human epithelial hepatocellular carcinoma cells (HepG2); assay type: toxicity, cell-based
[8] = ST_JUDE: Cytotoxicity using luciferase to measure ATP as an indicator of the viability of human epithelial embryonic kidney cells (HEK293); assay type: toxicity, cell-based
[9] = ST_JUDE: Cytotoxicity using luciferase to measure ATP as an indicator of the viability of human Burkitt''s lymphoma lymphoblast cells (Raji); assay type: toxicity, cell-based
Plasmodium falciparum [10] = assay: ST_JUDE: Cytotoxicity against Plasmodium falciparum Dd2; assay type: functional, organism-based
Plasmodium falciparum [11] = assay: ST_JUDE: Cytotoxicity against Plasmodium falciparum W2; assay type: functional, organism-based
Plasmodium falciparum [12] = assay: ST_JUDE: Cytotoxicity against Plasmodium falciparum SB-A6; assay type: functional, organism-based
Plasmodium falciparum [13] = assay: ST_JUDE: Cytotoxicity against Plasmodium falciparum D10 transfected with yeast DHOD; assay type: functional, organism-based

Structure (SMILES) | EC50 (Plasmodium falciparum [1]) [µM] | EC50 (Plasmodium falciparum [2]) [µM] | EC50 (Plasmodium falciparum [3]) [µM] | EC50 (Plasmodium falciparum [4]) [µM] | EC50 (Plasmodium falciparum [5]) [µM] | EC50 (Toxoplasma gondii) [µM] | EC50 (Trypanosoma brucei) [µM] | EC50 (Leishmania major) [µM] | EC50 [6] [µM] | EC50 [7] [µM] | EC50 [8] [µM] | EC50 [9] [µM] | EC50 (Plasmodium falciparum [10]) [µM] | EC50 (Plasmodium falciparum [11]) [µM] | EC50 (Plasmodium falciparum [12]) [µM] | EC50 (Plasmodium falciparum [13]) [µM]
Oc1ccc(Br)cc1CN1CCN(C2CC3CCC2C3)CC1 (centres undefined) | 0.289 | 0.181 | 0.501 | 0.131 | 0.29 | > 20.9 | > 36.6 | > 16.4 | > 38.2 | > 38.2 | > 38.2 | > 38.2 | 0.285 | 0.519 | 0.953 | 0.864
CC(C)(C)c1cc(C2C(C#N)=C(N)OC3=C2C(=O)CCC3)cc(C(C)(C)C)c1O (centres undefined) | 1.35 | 0.427 | 1.85 | 1.86 | 1.52 | 1.34 | 5.46 | > 15.5 | > 36.2 | 3.03 | > 36.2 | 3.04 | 2.53 | 3.44 | 2.53 | 2.39
CCN1/C(=C/c2cccc[n+]2C)Sc2ccc(OC)cc21 | 0.48 | 0.329 | 0.603 | 0.784 | 1.08 | > 14.3 | 3.73 | 0.0189 | > 26.2 | > 26.2 | > 26.2 | 3.16 | 0.748 | > 6.72 | 1.55 | 1.27
O=[N+]([O-])c1ccc(S(=O)(=O)N2CCN(C(=S)NCc3ccco3)CC2)cc1 | 0.185 | 0.132 | 0.261 | 0.252 | 0.269 | > 17.4 | > 30.4 | > 13.6 | > 31.7 | > 31.7 | > 31.7 | > 31.7 | 0.123 | 0.299 | 0.289 | 0.316

Now from value to compound, other results behind:

EC50 (Plasmodium falciparum [1]) [µM] | EC50 (Plasmodium falciparum [2]) [µM] | Structure (SMILES) | EC50 (Plasmodium falciparum [3]) [µM] | EC50 (Plasmodium falciparum [4]) [µM] | EC50 (Plasmodium falciparum [5]) [µM] | EC50 (Toxoplasma gondii) [µM] | EC50 (Trypanosoma brucei) [µM] | EC50 (Leishmania major) [µM] | EC50 [6] [µM] | EC50 [7] [µM] | EC50 [8] [µM] | EC50 [9] [µM] | EC50 (Plasmodium falciparum [10]) [µM] | EC50 (Plasmodium falciparum [11]) [µM] | EC50 (Plasmodium falciparum [12]) [µM] | EC50 (Plasmodium falciparum [13]) [µM]
0.594 | 0.497 | Cc1cc(C)nc(/N=C(\N)Nc2ccccc2O)n1 | 1.43 | 0.56 | 0.979 | > 18.7 | > 32.8 | > 14.6 | > 34.2 | > 34.2 | > 34.2 | > 34.2 | 0.908 | 5.71 | 2.18 | 2.88
1.12 | 0.582 | CCOc1ccc2nc3cc(N)ccc3c(N)c2c1 | 1.94 | 1.73 | 2 | > 17.9 | 7.47 | > 14 | 17.9 | > 32.6 | > 32.6 | > 32.6 | 0.294 | 0.758 | 2.38 | 2.39
0.186 | 0.152 | COc1ccc2c(c1)N(C)/C(=C/c1cccc[n+]1C)S2 | 0.441 | 0.386 | 1.5 | > 8.63 | 0.643 | 0.0088 | > 15.7 | > 15.7 | > 15.7 | 6.52 | 0.472 | > 4.04 | 1.26 | 2.46
1.21 | 1.11 | CCOc1ccccc1N1CCN(Cc2cc(Br)cc(OC)c2O)CC1 | 1.51 | 0.478 | 0.643 | > 20.1 | > 35.3 | > 15.7 | > 36.8 | > 36.8 | > 36.8 | > 36.8 | 1.17 | 2.93 | 1.14 | 2.42
0.27 | 0.14 | CC(C)NCC(O)Cn1c2ccc(Cl)cc2c2cc(Cl)ccc21 (centres undefined) | 1.8 | 0.477 | 4.84 | > 22.8 | 0.861 | > 17.8 | > 41.6 | 7.62 | 17.7 | 20.9 | 0.239 | 0.122 | 0.656 | 0.626
